# Sampled rows, rich in hits. Any-hit rate of the full collection: about 1.7%.
# HNF4A DNA FP: change in binding of human HNF4 alpha to DNA. AID 1224865. 360,000 compounds, 0.3% hits. activity change, % at 10 µM. HNF4a-FITC DNA binding, fluorescence polarization, 1 h. P41235; in the data active = activity change above about 30%, passing the limit was not always enough
# NR1D1 modulator: Rev-erb alpha (human) modulation | P20393 | Rev-erbα–FITC-DNA binding, fluorescence polarization, 90 min | activity, % at 10 µM | 370,000 compounds, 0.79% hits;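 active = activity above about 14%, limit read from the data; passing the limit was not always enough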;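 also: 0% = DMSO wells with 35 nM protein and 100% = DMSO wells with 750 nM protein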
# Target sequence (P20393 whole entry, looked up): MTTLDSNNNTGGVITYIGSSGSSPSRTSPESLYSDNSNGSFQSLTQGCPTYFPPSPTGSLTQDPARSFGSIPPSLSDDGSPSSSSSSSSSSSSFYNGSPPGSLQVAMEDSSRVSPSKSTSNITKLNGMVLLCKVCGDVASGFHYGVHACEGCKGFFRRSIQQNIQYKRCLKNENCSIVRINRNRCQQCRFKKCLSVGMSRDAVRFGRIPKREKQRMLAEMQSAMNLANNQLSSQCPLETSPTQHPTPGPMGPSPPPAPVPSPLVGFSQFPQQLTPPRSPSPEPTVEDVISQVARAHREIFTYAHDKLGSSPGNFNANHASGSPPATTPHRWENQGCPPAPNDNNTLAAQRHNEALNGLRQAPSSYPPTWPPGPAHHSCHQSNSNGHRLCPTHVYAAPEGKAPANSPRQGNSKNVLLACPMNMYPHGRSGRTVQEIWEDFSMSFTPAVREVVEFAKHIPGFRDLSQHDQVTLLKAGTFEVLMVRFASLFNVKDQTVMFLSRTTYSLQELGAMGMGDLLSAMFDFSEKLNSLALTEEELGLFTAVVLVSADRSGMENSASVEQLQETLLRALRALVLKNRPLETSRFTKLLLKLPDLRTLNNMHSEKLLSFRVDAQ
# TPT1 inhibitor: blocks Candida albicans tRNA 2'-phosphotransferase; inhibition, % at 5 µM; AID 1962; 300,000 compounds, 0.81% hits; recombinant caTPT1, FP RNA substrate dephosphorylation;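 active = inhibition above the mean of all tested compounds plus 3 SD, set per screening campaign, cut at about 24% in these data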;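 also: plate controls were DMSO alone for no effect and ferristatin control at 100 nM for full effect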
# CSN deneddyl inh: inhibitors of human CSN-mediated cullin deneddylation; inhibition, % at 12.5 µM; Purified CSN, SCF-Nedd8-OG deneddylation, fluorescence polarization; 360,000 compounds, 0.38% hits; Q92905;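 active = pattern-corrected inhibition above about 35%, with an unprinted fluorescence ratio check between 0.5 and 1.5, limit read from the data, passing the limit was not always enough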;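 also: 0% = enzyme with substrate and 100% = substrate without enzyme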
#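 Assay system: purified human Csn5 enzyme expressed in HEK293T cells; Input: 0.24 nM Csn5 enzyme, final concentration; Reagent: 10 nM SCFSkp2-Nedd8OG; Compound dosing: 12.5 µM single point; Times: reaction 90 min, room temperature; Technique: fluorescence polarization readout.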
# An asterisk follows results filed as active; . = no result given.
SMILES,HNF4A DNA FP,NR1D1 modulator,TPT1 inhibitor,CSN deneddyl inh
O=C(Cn1c(=O)n(Cc2ccco2)c(=O)c2c3c(sc21)CCCCC3)c1ccccc1,-13,-23,7,38*
CC(C)=CCN1CCN(Cc2coc3ccc(C)cc3c2=O)CC1CCO (centres undefined),51*,-5,0,-1
c1ccc([C@@H]2CCNC[C@H]2COc2ccc3c(c2)OCO3)cc1,.,-9,.,.
COc1cccc2cc(-c3nc(-c4cccs4)cs3)c(=O)oc12,40*,1,1,15
Cc1n[nH]c(=S)n1/N=C/c1ccccc1OCc1ccc(Cl)cc1,51*,1,1,4
COc1cccc(C(=O)N[C@H](C(=O)N2CCC[C@H]2C(=O)NC2CCCC2)c2ccccc2)c1,.,14,.,.
Cc1cccc(/C=C\c2nc3ccccc3c(=O)[nH]2)c1,3,7,0,-8
Cc1cc(-c2ccccc2)nc(Nc2nc3c(C)cccc3c(=O)[nH]2)n1,53*,-16,.,14
COc1ccc2cc(/C=N/NC(=O)CN(c3ccccc3OC)S(=O)(=O)c3ccccc3)c(Cl)nc2c1,.,0,.,.
COc1ccc(CNC(=O)CCC(=O)c2ccc(F)cc2)cc1OC,1,-2,.,66*
CCOc1ccc(CCNC(=O)c2cc3sccc3n2Cc2ccccc2)cc1OCC,.,4,.,.
O=C(CSc1nc2c([nH]c3ccccc32)c(=O)n1-c1cccc(Cl)c1)N1CCOCC1,-7,-14,-3,80*
N#Cc1ccc(COc2ccc(CCO)cc2-n2nc3ccccc3n2)cc1,-1,1,5,100*
CCOC(=O)C1=C(O)/C(=C\c2ccc(CNS(=O)(=O)c3ccc(Br)cc3)o2)N=C1C,16,3,11,52*
CC(=O)OCC(=O)[C@@]1(O)[C@H](OC(C)=O)CC2C3CCC4=CC(=O)C=C[C@]4(C)[C@@]3(F)[C@@H](O)C[C@@]21C (some centres undefined),.,-9,.,.
CCOc1ccccc1-c1nc(-c2ccc(NC(=O)c3ccc(Br)o3)cc2)no1,.,5,1,.
Cc1c(/C(O)=C2\C(=O)C(=O)N(CCN(C)C)C2c2cccnc2)cnn1-c1ccccc1 (centres undefined),0,2,2,0
NC(=O)c1c(N)[nH]c(C(=O)c2ccccc2)c1-c1ccccc1Br,4,9,.,108*
Fc1ccc(-c2nnc(Cc3ccc(Cl)cc3)o2)cc1,61*,-3,2,-1
COc1ccccc1/C=C/C=N/NC(=O)c1cc(-c2ccco2)[nH]n1,-18,2,5,45*
CCOC(=O)C1=C(O)/C(=C/c2ccc(CNC(=O)C(=O)Nc3ccc(C)cc3)o2)N=C1C,1,0,5,28
CC(=O)N1c2cc(S(=O)(=O)Nc3c(C)n(C)n(-c4ccccc4)c3=O)c(Br)cc2CC1C (centres undefined),.,0,.,.
O=C1CCC[C@H]2[C@@H](Cc3ccccc3)[C@@H](O)CC[C@]23CCCN13,.,0,.,.
CN(/N=C/c1c[nH]c2ccccc12)c1cnn(-c2ccc(F)c(Cl)c2)c(=O)c1Cl,64*,0,-1,48*
O=C1O[C@@H](CO)[C@H](O)[C@@H](O)[C@@H]1O,.,-3,.,.
SMILES,HNF4A DNA FP,NR1D1 modulator,TPT1 inhibitor,CSN deneddyl inh
Cc1[nH]c2ccc(C(=O)N3CCN(c4ccccn4)CC3)cc2c1C,103*,-4,-2,-4
Cc1cc(C(=O)COC(=O)c2cc(Cl)c(O)c(Cl)c2)c(C)n1C,-23,-29,.,42*
C#CCOCCOCCOCCNc1nc(N2CCN(C(=O)CCCCCCCCCCNC(=O)Cn3cc(C[C@@H](C)O)nn3)CC2)nc(N2CCN(C(=O)CCCCCCCCCCNC(=O)[C@H](CCCCN)n3cc(C[C@@H](C)CC)nn3)CC2)n1,140,.,2,87*
O=C(NCc1ccccc1)OCCN1C(=O)CCC12CCCCC2,.,4,.,.
Brc1ccc2c(c1)C(c1ccc(N3CCOCC3)cc1)=NNC(c1cccs1)=N2,37*,3,1,14
Cc1cc(C(=O)Nc2cccc(O)c2)c(C)o1,60*,8,-2,-2
Cc1cc(N2C(=O)C(O)=C(C(=O)c3cc4ccccc4o3)C2c2ccc(OC(C)C)cc2)no1 (centres undefined),0,0,1,-1
O=C(CCN1C(=O)/C(=C\c2cccs2)SC1=S)Nc1nccs1,38*,2,-1,8
CCN(CC)CCOC(=O)c1ccc(N/C=C(/C#N)c2nc(-c3ccc(OC)cc3)cs2)cc1,238,0,6,137*
O=c1cc(-c2ccco2)oc2c1ccc1ccccc12,3,-16,1,39*
Cc1ccc(-c2nc(NC(=O)CSc3nnc4scc(-c5ccccc5)n34)ns2)cc1,-3,0,3,37*
O=C(Cn1nnc(-c2ccncc2)n1)Nc1ccc(Oc2ccccc2)cc1,.,5,.,.
COC(=O)CCC(=O)OC1(C)C(=O)C=C2C=C(c3ccsc3)OC=C2C1=O (centres undefined),8,.,10,38*
CCOC(=O)C1=C(C)OC(N)=C(C#N)C1c1ccc(O)c(OC)c1 (centres undefined),0,-2,-1,0
O=S(=O)(c1ccc(Br)s1)N1CCN(c2ccccc2)CC1,32*,1,3,-3
COc1ccc(Cl)cc1NC(=O)CN1CCN(S(=O)(=O)N2CCCCC2)CC1,3,0,0,-1
Cc1nnc(-c2cccc(Br)c2)c2cn(-c3ccc(Br)cc3)nc12,63*,0,17,91
C[C@H]1[C@@H](OC(=O)NCc2ccccc2Cl)CC[C@@]23CCCN2C(=O)CCC[C@@H]13,.,1,.,.
N#CC1=C(N)Oc2cc(N)ccc2C1c1ccc(F)cc1 (centres undefined),0,-3,1,4
CCN(CC)c1ccc2cc(C(=O)c3cccs3)c(=O)oc2c1,84*,7,.,4
Cc1c(NC(=O)NC(=O)c2ccc(F)cc2)c(=O)n(-c2ccccc2)n1C,-2,-1,0,-3
C[C@H]1CN([C@@H](C)CO)C(=O)CCCn2cc(nn2)CO[C@@H]1CN(C)C(=O)Oc1ccccc1,0,-2,.,100*
CC(NC(=O)c1c(N)[nH]c(C(=O)c2ccc(Cl)cc2)c1-c1ccc(Br)cc1)c1cccc2ccccc12 (centres undefined),.,-8,.,.
COc1cccc2sc3ccc(NCCC4CCCN4C)cc3c(=O)c12 (centres undefined),-13,-16,-8,-8
CCCCc1c(-c2ccccc2OC)ncn1Cc1c(Cl)cccc1Cl,.,5,.,.
CCc1ccc(N=C2NC(=O)/C(=C/c3cc(OC)c(O)c(OC)c3)S2)cc1,14,1,.,30
CC(C)n1cnc2c(Nc3cccc(Cl)c3)nc(NCCCO)nc21,1,-4,-1,-1
COc1ccc(CC(=O)N2CCN(C(=O)c3ccc4nc(C)n(C5CCCC5)c4c3)CC2)cc1,.,-4,.,.
Cc1ccc(C)c(NC(=S)Nc2cccc3cnccc23)c1,1,2,0,36*
Cc1ccnc(NS(=O)(=O)c2ccc(NC(=O)c3cc(-c4ccccc4)nc4ccccc34)cc2)n1,8,-2,1,3
